Measured values: ChEMBL document CHEMBL1955814, “Tailoring of integrin ligands: probing the charge capability of the metal ion-dependent adhesion site” (J Med Chem, 2012)

Columns and labels:
[1] = target: Integrin alpha-IIb/beta-3 (Homo sapiens, UniProt P05106+P08514); assay: Displacement of extracellular matrix protein fibrinogen from human integrin alpha2bbeta3 after 1 hr by competitive ELISA; assay type: protein-complex assay
How it was run: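 Plates coated overnight at 4 °C with 10 μg/mL fibrinogen in carbonate buffer pH 9.6, blocked with 1% BSA in Tris buffer containing 1 mM Ca2+, Mg2+ and Mn2+. Inhibitor (0.00013−10 μM final) plus 2.5 μg/mL final soluble human αIIbβ3 for 1 h at RT. Bound integrin detected with anti-CD41b and peroxidase secondary antibody, A450.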

[2] = Apparent permeability across human Caco2 cells after 30 to 150 mins; assay type: ADME, cell-based; details: Caco-2
How it was run: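 Caco-2 monolayers, passage 52−60, grown 21−23 days on polycarbonate inserts (0.4 μm pores, 1.1 cm²) until TEER stable at 300−500 Ω cm². Apical-to-basolateral transport at 37 °C with shaking after 30 min buffer preincubation. Basolateral samples at 30, 60, 90, 120 and 150 min, replaced with fresh buffer. Mass balance done per compound.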

Integrin alpha-IIb/beta-3, sequence (P05106 27-788 limits assumed): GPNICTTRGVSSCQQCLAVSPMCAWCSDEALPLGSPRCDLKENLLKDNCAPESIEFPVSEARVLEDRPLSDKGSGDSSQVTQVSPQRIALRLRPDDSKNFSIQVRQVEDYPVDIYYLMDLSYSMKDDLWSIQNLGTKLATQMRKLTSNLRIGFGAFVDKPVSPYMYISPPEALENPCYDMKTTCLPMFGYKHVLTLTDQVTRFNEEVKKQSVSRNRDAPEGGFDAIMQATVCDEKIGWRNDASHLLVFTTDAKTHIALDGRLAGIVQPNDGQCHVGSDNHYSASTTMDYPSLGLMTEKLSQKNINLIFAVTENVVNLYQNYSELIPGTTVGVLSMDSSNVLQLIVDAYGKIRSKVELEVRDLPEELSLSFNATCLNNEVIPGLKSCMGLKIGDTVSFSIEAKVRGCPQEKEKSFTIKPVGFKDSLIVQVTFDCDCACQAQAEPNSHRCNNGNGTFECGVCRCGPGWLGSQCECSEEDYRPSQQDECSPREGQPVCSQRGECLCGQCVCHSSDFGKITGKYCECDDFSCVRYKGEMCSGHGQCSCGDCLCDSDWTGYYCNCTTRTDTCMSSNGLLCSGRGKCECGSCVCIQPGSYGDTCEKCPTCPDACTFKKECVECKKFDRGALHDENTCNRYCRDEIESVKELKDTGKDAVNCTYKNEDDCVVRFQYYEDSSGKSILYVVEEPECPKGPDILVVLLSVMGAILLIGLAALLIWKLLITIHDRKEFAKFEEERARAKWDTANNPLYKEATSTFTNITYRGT
Integrin alpha-IIb/beta-3, sequence (P08514 32-887 limits assumed): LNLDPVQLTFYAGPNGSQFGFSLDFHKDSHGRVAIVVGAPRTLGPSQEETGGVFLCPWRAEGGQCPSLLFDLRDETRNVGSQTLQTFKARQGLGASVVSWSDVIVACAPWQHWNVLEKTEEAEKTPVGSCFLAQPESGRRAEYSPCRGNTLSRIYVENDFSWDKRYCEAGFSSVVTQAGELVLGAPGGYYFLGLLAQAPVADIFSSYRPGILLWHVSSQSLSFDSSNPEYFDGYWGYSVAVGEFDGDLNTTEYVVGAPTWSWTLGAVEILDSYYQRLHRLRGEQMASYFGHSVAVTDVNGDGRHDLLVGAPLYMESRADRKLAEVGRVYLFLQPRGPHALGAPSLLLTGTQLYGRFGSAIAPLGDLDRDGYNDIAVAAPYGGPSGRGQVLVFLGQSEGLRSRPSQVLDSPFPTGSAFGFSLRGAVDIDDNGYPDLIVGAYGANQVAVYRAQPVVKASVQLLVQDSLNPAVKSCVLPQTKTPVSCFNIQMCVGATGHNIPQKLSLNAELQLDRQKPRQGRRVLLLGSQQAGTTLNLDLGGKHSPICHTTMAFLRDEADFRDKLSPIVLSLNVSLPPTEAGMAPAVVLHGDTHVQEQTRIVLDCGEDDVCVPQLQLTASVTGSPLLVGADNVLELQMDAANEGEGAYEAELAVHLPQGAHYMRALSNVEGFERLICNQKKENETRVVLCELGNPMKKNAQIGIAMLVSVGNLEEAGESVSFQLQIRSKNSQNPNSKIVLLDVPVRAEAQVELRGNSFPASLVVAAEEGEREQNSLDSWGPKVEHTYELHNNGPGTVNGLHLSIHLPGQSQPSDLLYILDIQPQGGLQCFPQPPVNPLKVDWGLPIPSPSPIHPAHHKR
Integrin alpha-IIb/beta-3, sequence (P08514 891-1039 limits assumed): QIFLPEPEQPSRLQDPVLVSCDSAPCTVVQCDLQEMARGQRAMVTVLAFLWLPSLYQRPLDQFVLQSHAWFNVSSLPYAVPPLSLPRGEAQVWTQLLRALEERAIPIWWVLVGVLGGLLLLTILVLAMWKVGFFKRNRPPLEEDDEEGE

SMILES | IC50 ([1]; read-out: IC50) [nM] | Papp [2] [×10⁻⁶ cm/s] | IC50 [1]
O=C(NC[C@@H](NS(=O)(=O)c1ccccc1)P(O)(O)=S)c1ccc(OCCC2CCNCC2)cc1 | 1320 |  | 
O=C(NC[C@H](NS(=O)(=O)c1ccccc1)P(=O)(O)O)c1ccc(OCCC2CCNCC2)cc1 | 22.7 | < 0.01 | 
CCCCS(=O)(=O)N[C@@H](Cc1ccc(OCCCCC2CCNCC2)cc1)C(=O)O [TIROFIBAN] |  | < 0.01 | 
COP(=O)(OC)[C@@H](CNC(=O)c1ccc(OCCC2CCNCC2)cc1)NS(=O)(=O)c1ccccc1 |  |  | Not Active
O=C(NC[C@@H](NS(=O)(=O)c1ccccc1)P(=O)(O)O)c1ccc(OCCC2CCNCC2)cc1 | 136 | < 0.01 | 
O=C(NC[C@H](NS(=O)(=O)c1ccccc1)C(=O)O)c1ccc(OCCC2CCNCC2)cc1 | 0.81 |  | 
COP(=O)(O)[C@H](CNC(=O)c1ccc(OCCC2CCNCC2)cc1)NS(=O)(=O)c1ccccc1 | 3.3 | < 0.01 | 
O=C(NC[C@H](NS(=O)(=O)c1ccccc1)[PH](=O)O)c1ccc(OCCC2CCNCC2)cc1 | 1.2 | < 0.01 | 
O=C(NC[C@@H](NS(=O)(=O)c1ccccc1)[PH](=O)O)c1ccc(OCCC2CCNCC2)cc1 | 6.3 | < 0.01 | 
COP(=O)(OC)[C@H](CNC(=O)c1ccc(OCCC2CCNCC2)cc1)NS(=O)(=O)c1ccccc1 |  |  | Not Active
OC[C@@H](O)[C@@H](O)[C@H](O)[C@H](O)CO [MANNITOL] |  | 2.4 | 
O=C(NC[C@H](NS(=O)(=O)c1ccccc1)P(O)(O)=S)c1ccc(OCCC2CCNCC2)cc1 | 62.5 |  | 
O=C(NC[C@@H](NS(=O)(=O)c1ccccc1)C(=O)O)c1ccc(OCCC2CCNCC2)cc1 | 4.4 |  | 
COP(=O)(O)[C@@H](CNC(=O)c1ccc(OCCC2CCNCC2)cc1)NS(=O)(=O)c1ccccc1 | 1150 |  | 
